The list is not random: actives were taken first. Their share in the collection is about 4%.
Arrestin-AP2 inh: inhibitors of human beta-arrestin and AP2 interaction. FITC-arrestin peptide / GST-AP2 beads, flow cytometry; AP2 beta2 appendage carries R879A mutation. inhibition, % at 10 µM. actives 0.31% (n = 340,000);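 active = inhibition above a set limit, near 3 SD of compounds lacking own fluorescence, cut at about 54% in these data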
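Material – AP2 appendage R879A on GSH beads · Buffer or medium – PBS with 0.05% Tween 20 and 0.1% BSA · Probe or stimulus – fluorescein-tagged arrestin peptide at 50 nM final · Incubation – compound with beads 12 min RT, then probe 1 h RT · Detection – high-throughput flow cytometry of beads, ex 488, em 535 nm · Evaluation – percent response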
FAS TE block: inhibitors of human fatty acid synthase thioesterase domain; P49327; recombinant FAS-TE, OMFH fluorogenic substrate, fluorescence endpoint; inhibition, % at 15 µM; actives 0.67% (n = 360,000);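 active = compounds whose normalised, plate-corrected inhibition of enzyme fluorescence in the single-dose primary screen is 50% or more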
GRIN3A LBD mod: modulators (binders) of human NR3A ligand-binding domain; Tm shift relative to glycine control, % at 25 µM; NR3A LBD differential scanning fluorimetry, Tm shift; 0% = protein alone, 100% = glycine-bound protein; actives 2.5% (n = 340,000);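 active = melting temperature shift of at least 10% of the positive control shift, at one fixed dose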
iPSC survival up: increases survival of single human iPS cells. hiPSC single-cell survival, ATPlite luminescence; 100% = ROCK inhibitor wells, 0% = DMSO. survival enhancement, % at 20 µM. actives 0.044% (n = 360,000); in the data active = survival enhancement above about 18%;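 also: cells exposed to compounds for 16 hours before the ATP read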
SENP1 FRET inh: blocks the human SENP1 SUMO protease catalytic domain; Q9P0U3; recombinant SENP1 catalytic domain, CyPet-SUMO1-YPet FRET cleavage; inhibition, % at 10 µM; actives 0.21% (n = 360,000);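 active = inhibition at least 30% at 10 µM, raw YFP signal under a set limit, fluorescence ratio 0.5 to 1.5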
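system = hSENP1 catalytic domain, recombinant | reagent = SFCypet-SUMO1-SFYpet substrate at 25 nM | doses = one dose per compound, 10 µM, 0.5% DMSO | incubation = enzyme reaction for 50 min at room temperature, dark | measured by = FRET, CFP and YFP emission | controls = no-enzyme low, enzyme-DMSO high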
H9c2 protect: modulators protecting cardiomyocytes from myocardial damage; H9c2 cardiomyocytes, H2O2 injury protection, ATPLite, 2 h; protection from H2O2 cell death, % at 20 µM; actives 0.63% (n = 360,000);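 active = compounds giving at least 50% protection of heart cells from peroxide-induced death in the single-dose screen, raw or plate-pattern-corrected value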
FAS-TE inh conf: FAS thioesterase (human) inhibition, confirmation; AID 624325; recombinant FAS-TE, OMFH fluorogenic substrate, fluorescence; shares compounds with FAS TE block; actives 45% (n = 2,300); inhibition, % at 15 µM;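 active = compounds inhibiting the enzyme by at least 50% at 15 µM in any one of the replicates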
Each line names hits and unclear results; the compound was inactive in the other large screens (follow-up assays come after a bar, where shown).

O=C(NCc1cn(-c2ccccc2)nc1-c1ccccc1)c1cccc([N+](=O)[O-])c1	FAS TE block 51 | FAS-TE inh conf inactive
C/C(=N\Nc1ncc(Cl)cc1Cl)c1ccc(OC(F)F)cc1	FAS TE block 51.9 | FAS-TE inh conf 58.8
Cc1ccc([N+](=O)[O-])cc1NC(=O)CCc1ccccc1	FAS TE block 50 | FAS-TE inh conf 52
Cn1c(/N=C(\N)c2ccccc2)nc2ccccc21	none (no result: Arrestin-AP2 inh, GRIN3A LBD mod)
COc1cc(OC)c(C(=O)c2ccccc2[N+](=O)[O-])c(OC)c1	none (no result: Arrestin-AP2 inh, GRIN3A LBD mod)
O=C(c1ccc(Cl)cc1)C1C2C(=O)N(c3ccccc3)C(=O)C2C2CCCN21 (centres undefined)	none
CCc1cccc(CC)c1NC(=O)/C(C#N)=C/c1ccccc1C(F)(F)F	FAS TE block 54 | FAS-TE inh conf 61
OC[C@@H]1CN(Cc2cccs2)C[C@H](n2cnc3c(NCc4ccc(F)cc4)ncnc32)O1	none (no result: Arrestin-AP2 inh, GRIN3A LBD mod)
Cc1cc(C)n2nc(SCC(=O)Nc3ccc(O)cc3)nc2n1	none
Nc1nonc1-n1nnc(C(=O)N/N=C/c2ccc(OCc3ccccc3)cc2)c1CN1CCCCC1	GRIN3A LBD mod 18
Cc1cccc(NCCC(=O)c2ccc(Br)cc2)c1	none
CC1(C)CC2(C)OC2C2(C1)N=NC(=Nc1ccccc1)O2 (centres undefined)	none (no result: Arrestin-AP2 inh, GRIN3A LBD mod)
N#Cc1nc(-c2ccc(F)cc2)oc1N1CCN(C(=O)c2ccco2)CC1	none
Cc1ccnc(NC(c2cccnc2)c2ccc3cccnc3c2O)c1 (centres undefined)	none
Cc1cc(C)n(-c2cc(N3CCN(S(=O)(=O)c4ccc(Br)cc4)CC3)ccc2[N+](=O)[O-])n1	FAS TE block 51 | FAS-TE inh conf inactive
Cc1nn(Cc2ccccc2Cl)c(C)c1C(=O)NC1=NCCS1	none
C=C[C@H]1CN2CC[C@H]1C[C@H]2[C@H](O)c1ccnc2ccc(OC)cc12	none
CCc1nc2ccc(C(=O)NCCCn3ccnc3)cn2c1N(C)Cc1ccc(N(C)C)cc1	none (no result: Arrestin-AP2 inh, GRIN3A LBD mod)
COc1ccc(NS(=O)(=O)c2cc(NC(=O)c3cnc(C)cn3)ccc2N2CCCC2)cc1	none
O=C1NC(Cc2ccccc2)c2nc3cc(Cl)ccc3c(=O)n2-c2ncccc21 (centres undefined)	none (no result: Arrestin-AP2 inh, GRIN3A LBD mod)
COC[C@H]1CCCN1[C@H]1CS(=O)(=O)N[C@@H]1COCc1ccccc1	none (no result: Arrestin-AP2 inh, GRIN3A LBD mod)
CCCCn1nnnc1C(c1ccccc1)N1CCN(c2ncccc2C(F)(F)F)CC1 (centres undefined)	none (no result: Arrestin-AP2 inh, GRIN3A LBD mod, H9c2 protect)
Cc1ccc(-c2nnc3ccc(SCC(=O)N4CCCc5ccccc54)nn23)cc1	FAS TE block 74, GRIN3A LBD mod 18, H9c2 protect 105 | FAS-TE inh conf 70
COc1cc2c(cc1OC)C(=O)N1[C@H]3c4cc(C)ccc4OC[C@@H]3[C@H](c3ccccc3)[C@]1(C)C(=O)N2	FAS TE block 64 | FAS-TE inh conf inactive
O=C(NCCN1C(=O)S/C(=C\c2ccccc2F)C1=O)C1CCN(S(=O)(=O)c2cccs2)CC1	FAS TE block 61.4 | FAS-TE inh conf inactive
COc1ccc(C(=O)OCC(=O)NCCCc2ccccc2)cc1[N+](=O)[O-]	FAS TE block 79 | FAS-TE inh conf 79
CC1(c2ccccc2)CC(C)(C)N2C(=O)/C(=C3\SC(=S)NC3=O)c3cccc1c32 (centres undefined)	FAS TE block 78 | FAS-TE inh conf inactive
c1ccc2c(-c3c[nH]c4ccccc34)c3ccccc3nc2c1	none
Nc1ccn([C@@H]2O[C@H](CNCc3cccc(OC4CCCC4)c3)[C@@H](O)[C@H]2O)c(=O)n1	none (no result: Arrestin-AP2 inh, GRIN3A LBD mod)
COc1ccc(CNC(=O)/C(C#N)=C2\N=C(NC(=O)c3cccs3)c3ccccc32)cc1	FAS TE block 51.3 | FAS-TE inh conf inactive
COC(=O)[C@]1(Cc2ccccc2)N[C@H](CN(C)C(=O)Nc2ccc(C(F)(F)F)cc2)[C@@H]2C(=O)N(Cc3ccccc3)C(=O)[C@@H]21	FAS TE block 63 | FAS-TE inh conf inactive
O=C(CN1c2ccccc2S(=O)(=O)c2ccccc21)NCc1ccc(F)cc1	none
O=C(CSc1nc2ccccc2c(=O)n1-c1ccc(F)cc1)Nc1ccc(Cl)c(S(=O)(=O)N2CCOCC2)c1	FAS TE block 78 | FAS-TE inh conf inactive
COc1cc(/C=C2\SC(=S)N(NC(C)=O)C2=O)ccc1OC(=O)c1ccco1	none
COc1ccc(OC)c(-c2csc(NC(=O)Cc3cc(OC)c(OC)c(OC)c3)n2)c1	none
Cc1sc2ncnc(N3CCC(C(=O)Nc4ccc(Cl)c(Cl)c4)CC3)c2c1C	GRIN3A LBD mod 11
COc1ccc(NC(=O)CSc2nnnn2C2CCCC2)cc1S(=O)(=O)N1CCOCC1	none (no result: Arrestin-AP2 inh, GRIN3A LBD mod)
Nc1nc2ncccc2cc1C(=O)NC1CCCCC1	none (no result: Arrestin-AP2 inh, GRIN3A LBD mod, H9c2 protect)
COc1ccc(C(=O)N=c2sc3c(C)ccc(OC)c3n2C)cc1OC	none
Cc1cccc(-n2cnc3sc(C)c(C)c3c2=O)c1	none
CN(C)c1ccc(-c2csc(C(C)(O)c3cccc(F)c3)n2)cc1 (centres undefined)	none (no result: Arrestin-AP2 inh, GRIN3A LBD mod)
O=C(O)c1cc(-c2ccc(/C=N/NC(=S)Nc3ccccc3)o2)ccc1Cl	FAS TE block 50.2 | FAS-TE inh conf 54.8
O=C(Nc1ccncc1)C1CC(=O)N(Cc2ccccc2)C1 (centres undefined)	none
CCOc1ccccc1/C=N/n1c(C2CCCCC2)n[nH]c1=S	none
CC(=O)NC(=S)Nc1sc2c(c1C#N)CCCCC2	FAS TE block 57 | FAS-TE inh conf 59
O=C1CN(C(=O)CSc2nc3cc(Cl)ccc3c(=O)n2Cc2ccccc2)c2ccccc2N1	FAS TE block 76 | FAS-TE inh conf inactive
Cc1cnc2ccc(F)cc2c1	none (no result: Arrestin-AP2 inh, GRIN3A LBD mod)
Cc1ccc(-n2c(SCC(=O)Nc3cc(S(=O)(=O)N4CCOCC4)ccc3Cl)nc3ccccc3c2=O)cc1	FAS TE block 95, GRIN3A LBD mod 10 | FAS-TE inh conf inactive
Cc1ccc(SCc2c(C(=O)N/N=C/c3ccco3)nnn2-c2nonc2N)cc1	none (no result: Arrestin-AP2 inh, GRIN3A LBD mod)
COc1cc2c(cc1NC(=O)COc1ccc3ccccc3c1)oc1ccccc12	none
COC(=O)c1ccc(S(=O)(=O)N2CCN(C(c3ccccc3)c3ccccc3)CC2)n1C	FAS TE block 55 | FAS-TE inh conf inactive
O=C(Nc1ccccc1)C1=C(c2ccccc2)S(=O)(=O)CCS1(=O)=O	FAS TE block 80 | FAS-TE inh conf inactive
